In PMC2606940 (The Journal of General Physiology, 2009) one finds IC50 and apparent kon data, which are given here for 1 compound.

The assay has as its target T1, CLC-0 E166C/K519E mutant (E127/K519E) (Torpedo marmorata, UniProt P21564, C212S/E166C/K519E).
T1 sequence (P21564 1-805 E166C/C212S/K519E): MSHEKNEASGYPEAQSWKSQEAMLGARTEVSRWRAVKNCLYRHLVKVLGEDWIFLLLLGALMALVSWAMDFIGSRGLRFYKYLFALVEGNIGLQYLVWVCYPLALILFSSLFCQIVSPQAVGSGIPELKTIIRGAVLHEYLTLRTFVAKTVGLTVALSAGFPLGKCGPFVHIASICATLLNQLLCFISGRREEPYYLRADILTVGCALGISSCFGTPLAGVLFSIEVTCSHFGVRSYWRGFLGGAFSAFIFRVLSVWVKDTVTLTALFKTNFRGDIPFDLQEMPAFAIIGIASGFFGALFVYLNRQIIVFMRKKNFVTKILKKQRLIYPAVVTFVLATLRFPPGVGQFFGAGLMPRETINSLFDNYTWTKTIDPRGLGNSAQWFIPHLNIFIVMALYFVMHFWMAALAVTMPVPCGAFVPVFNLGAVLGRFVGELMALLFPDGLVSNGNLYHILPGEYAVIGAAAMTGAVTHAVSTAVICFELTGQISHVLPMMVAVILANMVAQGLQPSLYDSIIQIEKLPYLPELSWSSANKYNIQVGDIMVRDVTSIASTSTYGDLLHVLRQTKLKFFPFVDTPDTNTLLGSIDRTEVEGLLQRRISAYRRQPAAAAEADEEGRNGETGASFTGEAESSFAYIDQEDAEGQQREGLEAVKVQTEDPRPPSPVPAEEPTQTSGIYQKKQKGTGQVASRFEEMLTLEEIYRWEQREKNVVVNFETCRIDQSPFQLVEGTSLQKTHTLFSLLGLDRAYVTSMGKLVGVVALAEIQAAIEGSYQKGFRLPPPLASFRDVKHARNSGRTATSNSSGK
It is filed as cell-based. In short, it runs like this:
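CLC-0 mutants in the C212S background were transfected into HEK293 cells with lipofectamine and recorded 1–3 d later as excised inside-out patches. Both sides held 130 mM NaCl, 5 mM MgCl2, 10 mM HEPES and 1 mM EGTA, pH 7.4. CPA was perfused continuously onto the cytoplasmic face. Steady-state current over the last 10 ms was normalized to bracketing blocker-free controls and fitted to a Langmuir function for K1/2. Values are mean ± SEM of ~4–6 patches.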

Like-named read-outs stand apart in the source and are kept apart here.

In the case of `O=C(O)COc1ccc(Cl)cc1` [CPA, p-chlorophenoxy acetate], the IC50 runs as follows: (read-out: Apparent affinity (K1/2), −40 mV) 730 ± 59 µM; (read-out: Apparent affinity (K1/2), −60 mV) 516 ± 46 µM; (read-out: Apparent affinity (K1/2), −80 mV) 377 ± 39 µM; (read-out: Apparent affinity (K1/2), −100 mV) 277 ± 37 µM; (read-out: Apparent affinity (K1/2), −120 mV) 203 ± 34 µM; (read-out: Apparent affinity (K1/2), −140 mV) 158 ± 31 µM. The IC50 (read-out: Apparent affinity (K1/2), −160 mV) came out at 115 ± 25 µM and the IC50 (read-out: K1/2, −140 mV (Fig. 6)) was around 160 µM. For the same compound, the apparent kon (−160 mV) turned out to be 110000 M⁻¹ s⁻¹.
